# Assay results reported in ChEMBL document CHEMBL4689842, “EUbOPEN Chemogenomics Library wave 1” (2021).
# System: U2OS
# Test: Multiplex assay against U2OS
# Type: toxicity, cell-based
# Details: human
# Method in brief: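 Phenotypes for tubulin, mitochondrial mass and membrane permeability are expressed as per cents of healthy-nucleus cells. Cells were stained live at seeding with Hoechst33342, BioTracker Green Microtubule Cytoskeleton Dye, MitoTracker Red and Annexin V Alexa Fluor 680, then imaged after compound addition on a CQ1 microscope at 37°C and 5% CO2. Machine-learning gating in CellPathfinder separated Hoechst high-intensity objects from normal cells, divided normal cells by nuclear state (healthy, pyknosed, fragmented) and divided pyknosed cells into mitotic or apoptotic.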
# [1] = 12 h, 1 µM, compound concentration 1 uM, replicate 1
# [2] = 12 h, 1 µM, compound concentration 1 uM, replicate 2
# [3] = 12 h, 10 µM, compound concentration 10 uM, replicate 1
# [4] = 12 h, 10 µM, compound concentration 10 uM, replicate 2
# [5] = 24 h, 1 µM, compound concentration 1 uM, replicate 1
# [6] = 24 h, 1 µM, compound concentration 1 uM, replicate 2
# [7] = 24 h, 10 µM, compound concentration 10 uM, replicate 1
# [8] = 24 h, 10 µM, compound concentration 10 uM, replicate 2
# [9] = 48 h, 1 µM, compound concentration 1 uM, replicate 1
# [10] = 48 h, 1 µM, compound concentration 1 uM, replicate 2
# [11] = 48 h, 10 µM, compound concentration 10 uM, replicate 1
# [12] = 48 h, 10 µM, compound concentration 10 uM, replicate 2
smiles,measurement,setting,value
C=CC(=O)Nc1cc(-n2c(=O)ccc3cnc4ccc(-c5ccc(NS(C)(=O)=O)cc5)cc4c32)ccc1C,Population Apoptotic (%),[1],35%
same,Population Fragmented Nuclei (%),[1],6%
same,Population Healthy Nuclei (%),[1],80%
same,Population Hoechst High Intensity Objects (%),[1],3%
same,Population Membrane Permeable-Phenotype (%),[1],7%
same,Population Mitochondria Different-Phenotype (%),[1],4%
same,Population Mitotic Cells (%),[1],65%
same,Population Normal (%),[1],96%
same,Population Pyknosed Nuclei (%),[1],12%
same,Population Tubulin-Different-Phenotype (%),[1],6%
same,Total Cell Count,[1],164
same,Population Apoptotic (%),[2],33%
same,Population Fragmented Nuclei (%),[2],10%
same,Population Healthy Nuclei (%),[2],77%
same,Population Hoechst High Intensity Objects (%),[2],7%
same,Population Membrane Permeable-Phenotype (%),[2],0%
same,Population Mitochondria Different-Phenotype (%),[2],10%
same,Population Mitotic Cells (%),[2],66%
same,Population Normal (%),[2],92%
same,Population Tubulin-Different-Phenotype (%),[2],10%
same,Total Cell Count,[2],53
same,Population Apoptotic (%),[3],30%
same,Population Fragmented Nuclei (%),[3],19%
same,Population Healthy Nuclei (%),[3],66%
same,Population Hoechst High Intensity Objects (%),[3],7%
same,Population Membrane Permeable-Phenotype (%),[3],10%
same,Population Mitochondria Different-Phenotype (%),[3],26%
same,Population Mitotic Cells (%),[3],69%
same,Population Normal (%),[3],92%
same,Population Pyknosed Nuclei (%),[3],14%
same,Population Tubulin-Different-Phenotype (%),[3],29%
same,Total Cell Count,[3],173
same,Population Apoptotic (%),[4],76%
same,Population Fragmented Nuclei (%),[4],8%
same,Population Healthy Nuclei (%),[4],54%
same,Population Hoechst High Intensity Objects (%),[4],9%
same,Population Membrane Permeable-Phenotype (%),[4],12%
same,Population Mitochondria Different-Phenotype (%),[4],56%
same,Population Mitotic Cells (%),[4],23%
same,Population Normal (%),[4],90%
same,Population Pyknosed Nuclei (%),[4],36%
same,Population Tubulin-Different-Phenotype (%),[4],52%
same,Total Cell Count,[4],51
same,Population Apoptotic (%),[5],28%
same,Population Fragmented Nuclei (%),[5],6%
same,Population Healthy Nuclei (%),[5],86%
same,Population Hoechst High Intensity Objects (%),[5],4%
same,Population Membrane Permeable-Phenotype (%),[5],4%
same,Population Mitochondria Different-Phenotype (%),[5],8%
same,Population Mitotic Cells (%),[5],71%
same,Population Normal (%),[5],95%
same,Population Pyknosed Nuclei (%),[5],6%
same,Population Tubulin-Different-Phenotype (%),[5],12%
same,Total Cell Count,[5],216
same,Population Apoptotic (%),[6],55%
same,Population Fragmented Nuclei (%),[6],11%
same,Population Healthy Nuclei (%),[6],76%
same,Population Hoechst High Intensity Objects (%),[6],2%
same,Population Membrane Permeable-Phenotype (%),[6],3%
same,Population Mitochondria Different-Phenotype (%),[6],15%
same,Population Mitotic Cells (%),[6],44%
same,Population Normal (%),[6],97%
same,Population Pyknosed Nuclei (%),[6],11%
same,Population Tubulin-Different-Phenotype (%),[6],22%
same,Total Cell Count,[6],79
same,Population Apoptotic (%),[7],53%
same,Population Fragmented Nuclei (%),[7],17%
same,Population Healthy Nuclei (%),[7],69%
same,Population Hoechst High Intensity Objects (%),[7],3%
same,Population Membrane Permeable-Phenotype (%),[7],8%
same,Population Mitochondria Different-Phenotype (%),[7],17%
same,Population Mitotic Cells (%),[7],46%
same,Population Normal (%),[7],96%
same,Population Pyknosed Nuclei (%),[7],13%
same,Population Tubulin-Different-Phenotype (%),[7],15%
same,Total Cell Count,[7],202
same,Population Apoptotic (%),[8],84%
same,Population Fragmented Nuclei (%),[8],21%
same,Population Healthy Nuclei (%),[8],32%
same,Population Hoechst High Intensity Objects (%),[8],5%
same,Population Membrane Permeable-Phenotype (%),[8],22%
same,Population Mitochondria Different-Phenotype (%),[8],50%
same,Population Mitotic Cells (%),[8],15%
same,Population Normal (%),[8],94%
same,Population Pyknosed Nuclei (%),[8],46%
same,Population Tubulin-Different-Phenotype (%),[8],33%
same,Total Cell Count,[8],59
same,Population Apoptotic (%),[9],25%
same,Population Fragmented Nuclei (%),[9],5%
same,Population Healthy Nuclei (%),[9],87%
same,Population Hoechst High Intensity Objects (%),[9],2%
same,Population Membrane Permeable-Phenotype (%),[9],1%
same,Population Mitochondria Different-Phenotype (%),[9],14%
same,Population Mitotic Cells (%),[9],74%
same,Population Normal (%),[9],97%
same,Population Pyknosed Nuclei (%),[9],7%
same,Population Tubulin-Different-Phenotype (%),[9],14%
same,Total Cell Count,[9],360
same,Population Apoptotic (%),[10],9%
same,Population Fragmented Nuclei (%),[10],9%
same,Population Healthy Nuclei (%),[10],81%
same,Population Hoechst High Intensity Objects (%),[10],3%
same,Population Membrane Permeable-Phenotype (%),[10],0%
same,Population Mitochondria Different-Phenotype (%),[10],12%
same,Population Mitotic Cells (%),[10],90%
same,Population Normal (%),[10],96%
same,Population Pyknosed Nuclei (%),[10],9%
same,Population Tubulin-Different-Phenotype (%),[10],20%
same,Total Cell Count,[10],115
same,Population Apoptotic (%),[11],77%
same,Population Fragmented Nuclei (%),[11],15%
same,Population Healthy Nuclei (%),[11],72%
same,Population Hoechst High Intensity Objects (%),[11],4%
same,Population Membrane Permeable-Phenotype (%),[11],10%
same,Population Mitochondria Different-Phenotype (%),[11],19%
same,Population Mitotic Cells (%),[11],22%
same,Population Normal (%),[11],95%
same,Population Pyknosed Nuclei (%),[11],12%
same,Population Tubulin-Different-Phenotype (%),[11],9%
same,Total Cell Count,[11],257
same,Population Apoptotic (%),[12],95%
same,Population Fragmented Nuclei (%),[12],19%
same,Population Healthy Nuclei (%),[12],35%
same,Population Hoechst High Intensity Objects (%),[12],5%
same,Population Membrane Permeable-Phenotype (%),[12],22%
same,Population Mitochondria Different-Phenotype (%),[12],33%
same,Population Mitotic Cells (%),[12],4%
same,Population Normal (%),[12],94%
same,Population Pyknosed Nuclei (%),[12],45%
same,Population Tubulin-Different-Phenotype (%),[12],33%
same,Total Cell Count,[12],54
